From ChEMBL document CHEMBL1122056, “Synthesis and biochemical properties of chemically stable product analogues of the reaction catalyzed by S-adenosyl-L-methionine decarboxylase” (J Med Chem, 1982)

Legend:
[1] = target: T1, S-adenosylmethionine decarboxylase proenzyme (Rattus norvegicus, UniProt P17708); assay: In vitro inhibitory activity against S-adenosyl-L-methionine decarboxylase using liver from rat in absence of putrescine
T1 sequence (P17708 whole entry): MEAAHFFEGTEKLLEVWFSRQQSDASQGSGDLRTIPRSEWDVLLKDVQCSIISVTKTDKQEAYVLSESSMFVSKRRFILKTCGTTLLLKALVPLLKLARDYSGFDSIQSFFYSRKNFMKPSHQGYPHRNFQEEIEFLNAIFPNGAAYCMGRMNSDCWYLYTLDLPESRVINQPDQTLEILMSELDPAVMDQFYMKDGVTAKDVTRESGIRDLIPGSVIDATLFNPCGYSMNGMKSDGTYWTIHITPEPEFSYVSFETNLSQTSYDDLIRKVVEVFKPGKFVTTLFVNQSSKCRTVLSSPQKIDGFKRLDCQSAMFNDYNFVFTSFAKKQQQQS
In short: (§1)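 Enzyme source: liver of rats injected with MGBG·2HCl (80 mg/kg) 22 h before sacrifice. The extract was taken through a 10500g centrifugation and an (NH4)2SO4 precipitation. Decarboxylation of S-adenosyl-L-[carboxy-14C]methionine was measured as 14CO2 release, with or without 1 mM putrescine. Competitive inhibition was judged from Lineweaver-Burk plots, and Ki was read from Dixon plots.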

[2] = target: T1, S-adenosylmethionine decarboxylase proenzyme; assay: In vitro inhibitory activity against S-adenosyl-L-methionine decarboxylase using liver from rat in presence of 1 mM putrescine; in short: as §1
[3] = target: T2, S-adenosylmethionine decarboxylase proenzyme (Rattus norvegicus) (UniProt P17708); assay: Time required for the half inactivation of S-Adenosyl-L-methionine decarboxylase was determined with 0.2 mM of compound
T2 sequence (whole entry): T1 sequence (P17708 whole entry)
In short: (§2)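 The partly purified rat liver enzyme, from MGBG-treated rats, was incubated at 37 °C in 30 mM sodium phosphate pH 7.1 with 5 mM dithiothreitol and the stated additions. Aliquots were taken at intervals and assayed for remaining activity with S-adenosyl-L-[carboxy-14C]methionine. The half-inactivation time was obtained by a least-squares fit of the data points.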

[4] = target: T2, S-adenosylmethionine decarboxylase proenzyme (Rattus norvegicus); assay: Time required for the half inactivation of S-Adenosyl-L-methionine decarboxylase was determined with 0.2 mM of compound along with 1 mM NaBH3CN; in short: as §2
[5] = target: T2, S-adenosylmethionine decarboxylase proenzyme (Rattus norvegicus); assay: Time required for the half inactivation of S-adenosyl-L-methionine decarboxylase was determined with 0.5 mM of compound
[6] = target: T2, S-adenosylmethionine decarboxylase proenzyme (Rattus norvegicus); assay: Time required for the half inactivation of S-adenosyl-L-methionine decarboxylase with 1 mM of compound along with 0.05 mM of [5-(6-Amino-purin-9-yl)-3,4-dihydroxy-tetrahydro-furan-2-ylmethyl]-dimethyl-sulfonium; iodide; settings: in the assay text read “0.2 mM of compound” for “1 mM of compound”; in short: as §2
[7] = target: T2, S-adenosylmethionine decarboxylase proenzyme (Rattus norvegicus); assay: Time required for the half inactivation of S-adenosyl-L-methionine decarboxylase with 0.5 mM of compound along with 0.05 mM of [5-(6-Amino-purin-9-yl)-3,4-dihydroxy-tetrahydro-furan-2-ylmethyl]-dimethyl-sulfonium; iodide; in short: as §2
[8] = target: T2, S-adenosylmethionine decarboxylase proenzyme (Rattus norvegicus); assay: Time required for the half inactivation of S-Adenosyl-L-methionine decarboxylase was determined with 0.2 mM of Compound along with 1 mM NaBH3CN; in short: as §2

SMILES	Ki [1]	Ki [2]	Inactivation time [3]	Inactivation time [4]	Inactivation time [5]	Inactivation time [6]	Inactivation time [7]	Inactivation time [8]
C[S+](C)C[C@H]1O[C@@H](n2cnc3c(N)ncnc32)[C@H](O)[C@@H]1O	20 µM	2 µM						
NCCNC[C@H]1OC(n2cnc3c(N)ncnc32)[C@H](O)[C@@H]1O (some centres undefined)	540 µM	70 µM						
N=C(N)NC[C@H]1OC(n2cnc3c(N)ncnc32)[C@H](O)[C@@H]1O (some centres undefined)	1000 µM	80 µM						
CN(CCC#N)C[C@H]1OC(n2cnc3c(N)ncnc32)[C@H](O)[C@@H]1O (some centres undefined)	2800 µM	300 µM						
NC[C@H]1O[C@@H](n2cnc3c(N)ncnc32)[C@H](O)[C@@H]1O	1700 µM	200 µM						
C[S+](CC[C@H](N)C(=O)[O-])C[C@H]1O[C@@H](n2cnc3c(N)ncnc32)[C@H](O)[C@@H]1O (some centres undefined) [ADEMETIONINE]	300 µM	60 µM	100 min	25 min				
C[S+](CCCN)C[C@H]1OC(n2cnc3c(N)ncnc32)[C@H](O)[C@@H]1O (some centres undefined)	40 µM	3 µM	100 min	10 min				
CNCCCNC[C@H]1OC(n2cnc3c(N)ncnc32)[C@H](O)[C@@H]1O (some centres undefined)		600 µM						
CN(CCCN)C[C@H]1OC(n2cnc3c(N)ncnc32)[C@H](O)[C@@H]1O (some centres undefined)	380 µM	60 µM	93 min	12 min	41 min	50 min	98 min	
NCCCNC[C@H]1OC(n2cnc3c(N)ncnc32)[C@H](O)[C@@H]1O (some centres undefined)		50 µM	250 min					25 min
